Data: ChEMBL document CHEMBL2331463, “Probing functional diversity in pactamycin toward antibiotic, antitumor, and antiprotozoal activity” (Bioorg Med Chem, 2013)
Values after ≈ are worked out from the molar mass of the structure shown.

Tests used:
Enterococcus faecalis = assay: Antibacterial activity against Enterococcus faecalis ATCC 29212 after 20 hrs by broth microdilution method; assay type: functional; settings: ATCC 29212, 20 h
Procedure, shortened: (§1)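 MIC determined by standard broth microdilution following CLSI recommendations (document M07-A8).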

Escherichia coli = assay: Antibacterial activity against Escherichia coli ATCC 25922 after 20 hrs by broth microdilution method; assay type: functional; settings: ATCC 25922, 20 h; procedure, shortened: as §1
Klebsiella pneumoniae = assay: Antibacterial activity against Klebsiella pneumoniae ATCC 700603 after 20 hrs by broth microdilution method; assay type: functional; settings: ATCC 700603, 20 h; procedure, shortened: as §1
HCT-116 = assay: Cytotoxicity against human HCT116 cells; assay type: functional, cell-based
Plasmodium falciparum [1] = assay: Antimalarial activity against Plasmodium falciparum Dd2 after 72 hrs by SYBR Green-based fluorescence assay; assay type: functional, organism-based; settings: Dd2, 72 h
Procedure, shortened: (§2)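 Drug stocks were made at 10 mM in sterile distilled water and serially diluted in culture medium. These were added in quadruplicate to asynchronous P. falciparum cultures at 0.2% parasitemia and 2% hematocrit, then incubated 72 h at 37 °C. Lysis buffer containing SYBR Green I was added, followed by 1 h at room temperature in the dark. Fluorescence was read at ex 497/em 520 nm, and IC50 was obtained by nonlinear regression of logistic dose-response curves.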

PC-3 = assay: Cytotoxicity against human PC3 cells; assay type: functional, cell-based; settings: for IC50: Homo sapiens, PC-3
[2] = Cytotoxicity against human MDA231 cells; assay type: functional, cell-based; settings: MDA-MB-231
Staphylococcus aureus = assay: Antibacterial activity against Staphylococcus aureus ATCC 25923 after 20 hrs by broth microdilution method; assay type: functional; settings: ATCC 25923, 20 h; procedure, shortened: as §1
Acinetobacter baumannii = assay: Antibacterial activity against Acinetobacter baumannii clinical isolate after 20 hrs by broth microdilution method; assay type: functional; procedure, shortened: as §1
WI-38 = assay: Cytotoxicity against human WI38 cells; assay type: functional, cell-based; settings: for IC50: Homo sapiens, WI-38
Pseudomonas aeruginosa = assay: Antibacterial activity against Pseudomonas aeruginosa ATCC 27853 after 20 hrs by broth microdilution method; assay type: functional; settings: ATCC 27853, 20 h; procedure, shortened: as §1
Plasmodium falciparum [3] = assay: Antimalarial activity against Plasmodium falciparum 7G8 after 72 hrs by SYBR Green-based fluorescence assay; assay type: functional, organism-based; settings: 7G8, 72 h; procedure, shortened: as §2
Plasmodium falciparum [4] = assay: Antimalarial activity against Plasmodium falciparum D6 after 72 hrs by SYBR Green-based fluorescence assay; assay type: functional, organism-based; settings: D6, 72 h; procedure, shortened: as §2

Structure (SMILES)	MIC (Enterococcus faecalis)	MIC (Escherichia coli)	MIC (Klebsiella pneumoniae)	IC50 (HCT-116)	IC50 (Plasmodium falciparum [1])	IC50 (PC-3)	IC50 [2]	MIC (Staphylococcus aureus)	MIC (Acinetobacter baumannii)	IC50 (WI-38)	MIC (Pseudomonas aeruginosa)	IC50 (Plasmodium falciparum [3])	IC50 (Plasmodium falciparum [4])	inhibition (INH) (WI-38)	inhibition (INH) (PC-3)
CC(=O)c1cccc(N[C@H]2[C@H](N)[C@@](NC(=O)N(C)C)([C@H](C)O)[C@@](C)(O)[C@@]2(O)COC(=O)c2c(C)cccc2O)c1 [PACTAMYCIN]	128 µg/mL (≈ 229 µM)	16 µg/mL (≈ 28.6 µM)	32 µg/mL (≈ 57.3 µM)	70 nM	< 2.5 nM	240 nM	500 nM	0.12 µg/mL (≈ 0.215 µM)	16 µg/mL (≈ 28.6 µM)	> 1000 nM	128 µg/mL (≈ 229 µM)	2.5 nM	< 2.5 nM	–	–
CC(=O)c1cccc(N[C@H]2[C@H](N)[C@@](NC(=O)N3CCOCC3)([C@H](C)O)[C@@](C)(O)[C@@]2(O)CO)c1	> 128 µg/mL	> 128 µg/mL	> 128 µg/mL	> 1000 nM	> 2500 nM	> 1000 nM	> 1000 nM	> 128 µg/mL	> 128 µg/mL	> 1000 nM	> 128 µg/mL	> 2500 nM	> 2500 nM	–	–
CC(=O)c1cccc(N[C@H]2[C@H](N)[C@@](NC(=O)N3CCCCC3)([C@H](C)O)[C@@](C)(O)[C@@]2(O)CO)c1	> 128 µg/mL	> 128 µg/mL	> 128 µg/mL	> 1000 nM	2000 nM	> 1000 nM	> 1000 nM	> 128 µg/mL	> 128 µg/mL	> 1000 nM	> 128 µg/mL	1600 nM	> 2500 nM	–	–
C[C@H](O)[C@]1(NC(=O)N(C)C)[C@@H](N)[C@H](Nc2ccccc2)[C@](O)(CO)[C@]1(C)O	> 128 µg/mL	32 µg/mL (≈ 83.7 µM)	64 µg/mL (≈ 167 µM)	810 nM	13.9 nM	> 1000 nM	> 1000 nM	64 µg/mL (≈ 167 µM)	> 128 µg/mL	> 1000 nM	> 128 µg/mL	18.5 nM	14.6 nM	–	–
C[C@H](O)[C@]1(NC(=O)N(C)C)[C@@H](N)[C@H](Nc2cccc(C(F)(F)F)c2)[C@](O)(CO)[C@]1(C)O	64 µg/mL (≈ 142 µM)	16 µg/mL (≈ 35.5 µM)	128 µg/mL (≈ 284 µM)	100 nM	3.5 nM	750 nM	380 nM	2 µg/mL (≈ 4.44 µM)	64 µg/mL (≈ 142 µM)	> 1000 nM	> 128 µg/mL	< 2.5 nM	6.7 nM	42%	–
CC(=O)c1cccc(N[C@H]2[C@H](N)[C@]3(NC(=O)O[C@H]3C)[C@@](C)(O)[C@@]2(O)COC(=O)c2c(C)cccc2O)c1 [PACTAMYCATE]	> 128 µg/mL	> 128 µg/mL	> 128 µg/mL	> 1000 nM	> 2500 nM	> 1000 nM	> 1000 nM	> 128 µg/mL	> 128 µg/mL	> 1000 nM	> 128 µg/mL	> 2500 nM	> 2500 nM	–	–
C[C@H](O)[C@]1(NC(=O)N(C)C)[C@@H](N)[C@H](Nc2cccc(F)c2)[C@](O)(CO)[C@]1(C)O	128 µg/mL (≈ 320 µM)	8 µg/mL (≈ 20 µM)	32 µg/mL (≈ 79.9 µM)	190 nM	7.4 nM	> 1000 nM	> 1000 nM	4 µg/mL (≈ 9.99 µM)	64 µg/mL (≈ 160 µM)	> 1000 nM	> 128 µg/mL	< 2.5 nM	6.5 nM	34%	35%
CC(=O)c1cccc(N[C@H]2[C@H](N)[C@]3(NC(=O)O[C@H]3C)[C@@](C)(O)[C@@]2(O)CO)c1	> 128 µg/mL	> 128 µg/mL	> 128 µg/mL	> 1000 nM	> 2500 nM	> 1000 nM	> 1000 nM	> 128 µg/mL	> 128 µg/mL	> 1000 nM	> 128 µg/mL	> 2500 nM	> 2500 nM	–	–
CC(=O)c1cccc(N[C@H]2[C@H](N)[C@@](NC(=O)N(C)C)([C@H](C)O)[C@@](C)(O)[C@@]2(O)CO)c1	64 µg/mL (≈ 151 µM)	4 µg/mL (≈ 9.42 µM)	8 µg/mL (≈ 18.8 µM)	70 nM	< 2.5 nM	310 nM	260 nM	2 µg/mL (≈ 4.71 µM)	128 µg/mL (≈ 302 µM)	> 1000 nM	128 µg/mL (≈ 302 µM)	2.5 nM	< 2.5 nM	–	–
COc1cccc(N[C@H]2[C@H](N)[C@@](NC(=O)N(C)C)([C@H](C)O)[C@@](C)(O)[C@@]2(O)CO)c1	> 128 µg/mL	64 µg/mL (≈ 155 µM)	> 128 µg/mL	390 nM	11.5 nM	> 1000 nM	> 1000 nM	16 µg/mL (≈ 38.8 µM)	128 µg/mL (≈ 310 µM)	> 1000 nM	> 128 µg/mL	19.8 nM	13.7 nM	–	–
CCN(CC)C(=O)N[C@@]1([C@H](C)O)[C@@H](N)[C@H](Nc2cccc(C(C)=O)c2)[C@](O)(CO)[C@]1(C)O	128 µg/mL (≈ 283 µM)	> 128 µg/mL	> 128 µg/mL	230 nM	40 nM	400 nM	440 nM	4 µg/mL (≈ 8.84 µM)	> 128 µg/mL	> 1000 nM	> 128 µg/mL	42 nM	29 nM	–	–
CC(=O)c1cccc(N[C@H]2[C@H](N)[C@@](NC(=O)N3CCCC3)([C@H](C)O)[C@@](C)(O)[C@@]2(O)CO)c1	128 µg/mL (≈ 284 µM)	64 µg/mL (≈ 142 µM)	128 µg/mL (≈ 284 µM)	90 nM	9 nM	150 nM	120 nM	8 µg/mL (≈ 17.8 µM)	> 128 µg/mL	> 1000 nM	> 128 µg/mL	10 nM	9 nM	–	–
